# Compounds with a hit are over-represented: about 3.6% of the library has one in this group of screens.
# PAFAH2 inh – PAFAH2 enzyme inhibitors, primary screen, biochemical, fluorescence polarization, human. Platelet-activating factor acetylhydrolase 2, cytoplasmic (Homo sapiens), Q99487. recombinant PAFAH2, FP-rhodamine activity probe. inhibition, % at 3.39 µM. 340,000 tested, 0.99% active. AID 492956, 2010;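 active = inhibition above the mean over all tested compounds plus 3 SD, cut at about 30% in these data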;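 also: inhibitors block probe labeling of enzyme so polarization drops; 0% = enzyme with DMSO and 100% = wells lacking PAFAH2 protein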
# PAFAH1B3 FP inh – PAFAH1B3 enzyme inhibitors, primary screen, biochemical, fluorescence polarization, human; Platelet-activating factor acetylhydrolase IB subunit alpha1 (Homo sapiens), Q15102; recombinant PAFAH1B3, FP-rhodamine probe; inhibition, % at 3.39 µM; 340,000 tested, 0.28% active;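 active = inhibition above the screen-wide average of all tested compounds plus 3 SD, cut at about 25% in these data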;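 also: 0% = enzyme with DMSO only and 100% = wells lacking PAFAH1B3 protein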
# PAFAH1B2 FP inh – PAFAH1B2 enzyme inhibitors, primary screen, biochemical, fluorescence polarization, human; Platelet-activating factor acetylhydrolase IB subunit alpha2 (Homo sapiens), P68402; recombinant PAFAH1B2, FP-rhodamine activity probe; inhibition, % at 3.39 µM; 340,000 tested, 1.2% active;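 active = inhibition above the mean of all tested compounds plus 3 SD, cut at about 24% in these data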;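 also: 0% = enzyme with DMSO and 100% = wells lacking PAFAH1B2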
# IMP-1 inh – IMP-1 metallo-beta-lactamase inhibitors, primary screen, biochemical, epi-absorbance readout, Pseudomonas aeruginosa enzyme; inhibition, % at 5.6 µM; purified IMP-1, nitrocefin hydrolysis, epi-absorbance fluorescence; 290,000 tested, 0.45% active;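 active = inhibition above the mean plus 3 SD of all compounds in the same screening run, cut at about 4.5% in these data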;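 also: 0% = IMP-1 with DMSO and 100% = DMSO wells lacking enzyme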
#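 Material – recombinant IMP-1 enzyme, purified · Amount – IMP-1 0.2 nM before substrate addition · Medium – HEPES buffer pH 7.1 with ZnSO4 and Brij 35 · Timing – 25 °C, 15 min preincubation, 25 min reaction · Measured by – plate fluorescence quenching by hydrolysis product, ex 480/em 530 nm · Read-out – percent enzyme inhibition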
# VIM-2 inh – VIM-2 metallo-beta-lactamase inhibitors, primary screen, biochemical, epi-absorbance readout, Pseudomonas aeruginosa enzyme | inhibition, % at 5.6 µM | purified VIM-2, nitrocefin hydrolysis, epi-absorbance fluorescence | 290,000 tested, 0.89% active;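 active = inhibition above the mean of all tested compounds plus 3 SD, cutoff set per screening run, cut at about 7.5% in these data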;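 also: red hydrolysis product quenches plate fluorescence so inhibitors raise well fluorescence; 0% = enzyme with DMSO and 100% = DMSO without enzyme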
# pPAFAH inh – pPAFAH enzyme inhibitors, primary screen, biochemical, fluorescence polarization, human; inhibition, % at 3.39 µM; Platelet-activating factor acetylhydrolase (Homo sapiens), Q13093; recombinant pPAFAH, FP-rhodamine probe fluorescence polarization; 330,000 tested, 1.5% active;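 active = inhibition above the mean inhibition across the screen plus 3 SD, cut at about 25% in these data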;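 also: inhibitors block binding of the rhodamine activity-based probe so polarization drops; 0% = enzyme with DMSO and 100% = wells lacking pPAFAH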
# Target sequence (Q13093 whole entry, looked up): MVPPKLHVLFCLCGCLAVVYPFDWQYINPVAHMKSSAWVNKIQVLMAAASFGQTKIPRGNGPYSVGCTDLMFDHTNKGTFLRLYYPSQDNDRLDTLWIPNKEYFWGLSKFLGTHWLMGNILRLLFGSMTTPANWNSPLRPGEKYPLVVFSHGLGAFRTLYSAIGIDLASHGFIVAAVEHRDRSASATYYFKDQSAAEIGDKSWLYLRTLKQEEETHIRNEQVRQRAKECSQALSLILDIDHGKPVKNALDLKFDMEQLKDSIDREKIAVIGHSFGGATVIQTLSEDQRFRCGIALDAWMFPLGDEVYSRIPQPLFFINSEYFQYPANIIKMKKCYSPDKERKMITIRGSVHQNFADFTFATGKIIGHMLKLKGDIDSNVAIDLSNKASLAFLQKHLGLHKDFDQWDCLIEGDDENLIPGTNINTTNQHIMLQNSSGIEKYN
# PAFAH1B3 confirm – PAFAH1B3 enzyme inhibitors, confirmation, biochemical, fluorescence polarization, human; shares compounds with PAFAH1B3 FP inh; 390 tested, 30% active; inhibition, % at 3.39 µM; recombinant PAFAH1B3, FP-Rh activity-based probe;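 active = average inhibition over triplicate runs above the hit cutoff set in the earlier primary screen, cut at about 25% in these data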;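 also: 0% = enzyme with DMSO and 100% = wells lacking PAFAH1B3 protein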
# * hit, by the source's call; . = no result shown.
SMILES,PAFAH2 inh,PAFAH1B3 FP inh,PAFAH1B2 FP inh,IMP-1 inh,VIM-2 inh,pPAFAH inh,PAFAH1B3 confirm
O=C(CSc1ccc2c(c1)OCCO2)Nc1ccc(Cl)cn1,1,26*,6,-6,-2,0,8
Cc1cnc(C=NNC(N)=S)c2cccc(N)c12,18,34*,9,.,.,.,51*
COC1OC2COC(c3ccccc3)OC2C(OC(C)=O)C1OC(C)=O (configuration not stated),2,-3,1,.,.,.,.
Cc1c(OCc2nn[nH]n2)ccc2c3c(c(=O)oc12)CCC(C)C3 (configuration not stated),7,10,4,-3,1,3,.
O=C(CCNC(=O)c1ccc(Br)cc1)Nc1ncccc1O,2,9,4,-3,-3,1,.
S=c1[nH]nc(-c2ccc(Cl)cc2)n1/N=C/c1ccco1,8,6,6,-4,-3,4,.
c1ccc(CN(CCN2CCOCC2)Cc2ccccc2)cc1,-3,3,3,.,.,.,.
COc1cc2oc(=O)ccc2cc1[C@@H](O)[C@@H]1OC(C)(C)OC1(C)C,-6,1,3,.,.,0,.
Cc1ccc(/C=C2/C(=O)c3ccc(C(=O)O)cc3C2=O)o1,16,26*,14,-1,-3,.,17
CCCCN1CC(=O)N2[C@H]3c4ccc(OC)cc4OC[C@@H]3[C@H](c3ccccc3)[C@]2(C)C1=O,1,-3,-1,.,.,-2,.
COc1ccc(C)cc1N=Nc1ccc(O)c2ncccc12,-2,3,3,-3,-3,.,.
CC1OC(CC(=O)O)CC2=C1C(=O)c1c(O)cccc1C2=O (configuration not stated),14,53*,13,.,.,.,22
CCC(C)[C@H](NC(=O)C1CC(=O)N(c2ccc3c(c2)OCO3)C1)C(=O)NC1CCCCC1 (some centres not stated),-5,0,-3,-2,-2,-4,.
Nc1nonc1N/N=C/c1c(O)ccc2ccccc12,18,31*,15,-3,-2,23,17
CCOc1ncccc1C(=O)OCC(=O)Nc1ccc(S(=O)(=O)N2CCCC2)cc1,10,15,0,.,.,2,.
O=S(=O)(CCNC1CC1)NC1CCCCC1,-10,6,3,.,.,.,.
O=C(Nc1ccc(F)c(Cl)c1)Nc1csc2ccccc12,4,30*,18,-3,0,-2,21
CC(=O)c1ccc(NC2=C(N3CCOCC3)C(=O)c3ccccc3C2=O)cc1,24,31*,4,-1,3,-8,9
CCCNC(=O)CN1C(=O)NC(c2ccccc2)(c2ccccc2)C1=O,-9,6,2,0,-1,1,.
ON=C1c2ccccc2-c2ccc(O)cc21,7,37*,3,.,.,.,28*
COc1ccc(/C=C2\C(=O)NC(=O)c3ccccc32)cc1OC,1,40*,2,.,.,.,16
COc1ccc2nc(NNC(=O)c3cc(=O)c4ccccc4o3)sc2c1,11,29*,3,-3,-3,24,23
O=c1[nH]c(Nc2ccccc2)cc2ccccc12,2,31*,8,-3,-3,-6,18
NC(=S)NN=C1CCSCC1,-1,-1,5,.,.,.,.
O=S(=O)(Nc1nc2ccccc2nc1NCCO)c1cccc(Cl)c1,4,26*,9,-5,-4,10,10
SMILES,PAFAH2 inh,PAFAH1B3 FP inh,PAFAH1B2 FP inh,IMP-1 inh,VIM-2 inh,pPAFAH inh,PAFAH1B3 confirm
COc1ccc(CCC(=O)NNC(=O)Nc2ccccc2Cl)cc1,4,6,1,-1,-2,.,.
O=C1Nc2c(Cl)cc(Cl)cc2C1=O,13,43*,16,.,.,.,23
C=CCN(CC=C)C(=S)Nc1ccc2nsnc2c1,17,59*,17,-3,1,1,4
COCCNC(=S)Nc1ccc2nsnc2c1,20,69*,19,-4,-3,1,4
CC1CCCC(NC(=O)COC(=O)c2ccc(Br)o2)C1C (configuration not stated),27,6,7,.,.,12,.
Cc1ncc(CO)c2c1Oc1nc(-c3ccccc3)nc(SCC(=O)N3CCCCC3)c1C2,3,0,8,-1,5,6,.
COC(=O)C(C)NC(=O)C12CC3CC(CC(C3)C1)C2 (configuration not stated),5,3,3,-3,-4,1,.
NC1=C(Br)C(=O)c2ncccc2C1=O,25,58*,16,.,.,.,41*
O=C(NNC(=O)C1CCCCC1)c1ccco1,4,4,1,0,-1,0,.
Cc1cc(Nc2ccccc2Br)n2nc(C)nc2n1,-3,2,-2,-4,7,-1,.
COc1ccc(/C=N/NC2=NS(=O)(=O)c3ccccc32)cc1,-8,12,3,-3,-3,6,.
CN(CC(=O)Nc1cccc(F)c1)C(=O)c1ccc2c(c1)CC(c1ccccc1)OC2=O (configuration not stated),0,-10,6,.,.,.,.
Cc1ccc(C2=NOC(=O)/C2=C\C=C\c2ccccc2)cc1,16,36*,12,-2,-4,.,29*
COc1ccc(OC)c(Nc2cc3ccccc3c(=O)[nH]2)c1,12,38*,6,.,.,2,15
COc1ccccc1-c1nnc2n1N=C(c1ccc(O)c(O)c1)CS2,17,30*,7,-2,0,17,23
C[C@@H]1O[C@@H](Oc2c(-c3cc(O)c(O)c(O)c3)oc3cc(O)cc(O)c3c2=O)[C@H](O)[C@H](O)[C@H]1O,-40,44*,5,-2,-1,-1,22
COC(=O)c1c[nH]c2c1-c1cc(C(=O)OCc3ccccc3)n(S(=O)(=O)c3ccc(C)cc3)c1C(=O)C2=O,9,38*,9,.,.,.,8
Cc1[nH][nH]c(=O)c1C(c1ccc(-c2cccc(Cl)c2)o1)c1c(C)[nH][nH]c1=O,18,46*,13,-2,-1,7,19
O=S(=O)(c1ccc2[nH]c3c(c2c1)CCCC3)N1CCCCC1,7,5,5,-1,1,14,.
CCNCC(=O)N1c2ccccc2CCc2ccc(NC(=O)OC(C)C)cc21,-1,31*,0,-2,0,2,7
CC(C)N(C(=O)COC(=O)c1ccc(Cl)nc1)C(C)C,2,7,-2,0,2,1,.
C=CC(=O)Nc1sc2c(c1C(N)=O)CCCC2,3,32*,-1,.,.,-3,30*
